ChEMBL document CHEMBL4689842, “EUbOPEN Chemogenomics Library wave 1” (2021)

System: HEK-293T
Assay: Multiplex assay against HEK293T;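 on Population Tubulin-Different-Phenotype (%): share of the cells with healthy nuclei that show this phenotype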
Format: toxicity, cell-based
Settings: human
How it was run: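 Values for tubulin, mitochondrial-mass and membrane-permeability phenotypes are per cents of cells with healthy nuclei. These cells were identified by CellPathfinder machine-learning gating of live cells that had been stained at seeding with Hoechst33342, BioTracker Green Microtubule Cytoskeleton Dye, MitoTracker Red and Annexin V Alexa Fluor 680 and imaged on a CQ1 microscope at 37°C and 5% CO2 after compound addition. The gating first set Hoechst high-intensity objects apart from normal cells, then split normal cells into healthy, pyknosed or fragmented nuclei, and pyknosed cells into mitotic or apoptotic.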

[1] = 12 h, 1 µM, compound concentration 1 uM, replicate 1
[2] = 12 h, 1 µM, compound concentration 1 uM, replicate 2
[3] = 12 h, 10 µM, compound concentration 10 uM, replicate 1
[4] = 12 h, 10 µM, compound concentration 10 uM, replicate 2
[5] = 24 h, 1 µM, compound concentration 1 uM, replicate 1
[6] = 24 h, 1 µM, compound concentration 1 uM, replicate 2
[7] = 24 h, 10 µM, compound concentration 10 uM, replicate 1
[8] = 24 h, 10 µM, compound concentration 10 uM, replicate 2
[9] = 48 h, 1 µM, compound concentration 1 uM, replicate 1
[10] = 48 h, 1 µM, compound concentration 1 uM, replicate 2
[11] = 48 h, 10 µM, compound concentration 10 uM, replicate 1
[12] = 48 h, 10 µM, compound concentration 10 uM, replicate 2

Cc1nc(Cc2cccc(C(F)(F)F)c2)sc1-c1ccc(C(N)=O)nc1 [TP-024n]
Population Apoptotic (%) [1]: 41%
Population Fragmented Nuclei (%) [1]: 7%
Population Healthy Nuclei (%) [1]: 53%
Population Hoechst High Intensity Objects (%) [1]: 14%
Population Membrane Permeable-Phenotype (%) [1]: 2%
Population Mitochondria Different-Phenotype (%) [1]: 65%
Population Mitotic Cells (%) [1]: 58%
Population Normal (%) [1]: 85%
Population Pyknosed Nuclei (%) [1]: 39%
Population Tubulin-Different-Phenotype (%) [1]: 41%
Total Cell Count [1]: 435
Population Apoptotic (%) [2]: 10%
Population Fragmented Nuclei (%) [2]: 2%
Population Healthy Nuclei (%) [2]: 47%
Population Hoechst High Intensity Objects (%) [2]: 5%
Population Membrane Permeable-Phenotype (%) [2]: 9%
Population Mitochondria Different-Phenotype (%) [2]: 22%
Population Mitotic Cells (%) [2]: 89%
Population Normal (%) [2]: 94%
Population Pyknosed Nuclei (%) [2]: 50%
Population Tubulin-Different-Phenotype (%) [2]: 26%
Total Cell Count [2]: 212
Population Apoptotic (%) [3]: 50%
Population Fragmented Nuclei (%) [3]: 11%
Population Healthy Nuclei (%) [3]: 29%
Population Hoechst High Intensity Objects (%) [3]: 12%
Population Membrane Permeable-Phenotype (%) [3]: 0%
Population Mitochondria Different-Phenotype (%) [3]: 91%
Population Mitotic Cells (%) [3]: 49%
Population Normal (%) [3]: 87%
Population Pyknosed Nuclei (%) [3]: 59%
Population Tubulin-Different-Phenotype (%) [3]: 59%
Total Cell Count [3]: 316
Population Apoptotic (%) [4]: 25%
Population Fragmented Nuclei (%) [4]: 8%
Population Healthy Nuclei (%) [4]: 25%
Population Hoechst High Intensity Objects (%) [4]: 9%
Population Membrane Permeable-Phenotype (%) [4]: 6%
Population Mitochondria Different-Phenotype (%) [4]: 66%
Population Mitotic Cells (%) [4]: 75%
Population Normal (%) [4]: 90%
Population Pyknosed Nuclei (%) [4]: 65%
Population Tubulin-Different-Phenotype (%) [4]: 30%
Total Cell Count [4]: 141
Population Apoptotic (%) [5]: 49%
Population Fragmented Nuclei (%) [5]: 9%
Population Healthy Nuclei (%) [5]: 50%
Population Hoechst High Intensity Objects (%) [5]: 11%
Population Membrane Permeable-Phenotype (%) [5]: 2%
Population Mitochondria Different-Phenotype (%) [5]: 55%
Population Mitotic Cells (%) [5]: 50%
Population Normal (%) [5]: 88%
Population Pyknosed Nuclei (%) [5]: 40%
Population Tubulin-Different-Phenotype (%) [5]: 28%
Total Cell Count [5]: 429
Population Apoptotic (%) [6]: 19%
Population Fragmented Nuclei (%) [6]: 4%
Population Healthy Nuclei (%) [6]: 62%
Population Hoechst High Intensity Objects (%) [6]: 2%
Population Membrane Permeable-Phenotype (%) [6]: 5%
Population Mitochondria Different-Phenotype (%) [6]: 24%
Population Mitotic Cells (%) [6]: 80%
Population Normal (%) [6]: 97%
Population Pyknosed Nuclei (%) [6]: 33%
Population Tubulin-Different-Phenotype (%) [6]: 36%
Total Cell Count [6]: 239
Population Apoptotic (%) [7]: 51%
Population Fragmented Nuclei (%) [7]: 11%
Population Healthy Nuclei (%) [7]: 31%
Population Hoechst High Intensity Objects (%) [7]: 17%
Population Membrane Permeable-Phenotype (%) [7]: 3%
Population Mitochondria Different-Phenotype (%) [7]: 86%
Population Mitotic Cells (%) [7]: 48%
Population Normal (%) [7]: 82%
Population Pyknosed Nuclei (%) [7]: 57%
Population Tubulin-Different-Phenotype (%) [7]: 52%
Total Cell Count [7]: 338
Population Apoptotic (%) [8]: 36%
Population Fragmented Nuclei (%) [8]: 10%
Population Healthy Nuclei (%) [8]: 30%
Population Hoechst High Intensity Objects (%) [8]: 10%
Population Membrane Permeable-Phenotype (%) [8]: 2%
Population Mitochondria Different-Phenotype (%) [8]: 65%
Population Mitotic Cells (%) [8]: 63%
Population Normal (%) [8]: 89%
Population Pyknosed Nuclei (%) [8]: 59%
Population Tubulin-Different-Phenotype (%) [8]: 50%
Total Cell Count [8]: 148
Population Apoptotic (%) [9]: 32%
Population Fragmented Nuclei (%) [9]: 12%
Population Healthy Nuclei (%) [9]: 50%
Population Hoechst High Intensity Objects (%) [9]: 9%
Population Membrane Permeable-Phenotype (%) [9]: 4%
Population Mitochondria Different-Phenotype (%) [9]: 25%
Population Mitotic Cells (%) [9]: 67%
Population Normal (%) [9]: 90%
Population Pyknosed Nuclei (%) [9]: 37%
Population Tubulin-Different-Phenotype (%) [9]: 25%
Total Cell Count [9]: 594
Population Apoptotic (%) [10]: 17%
Population Fragmented Nuclei (%) [10]: 5%
Population Healthy Nuclei (%) [10]: 80%
Population Hoechst High Intensity Objects (%) [10]: 2%
Population Membrane Permeable-Phenotype (%) [10]: 5%
Population Mitochondria Different-Phenotype (%) [10]: 5%
Population Mitotic Cells (%) [10]: 82%
Population Normal (%) [10]: 97%
Population Pyknosed Nuclei (%) [10]: 13%
Population Tubulin-Different-Phenotype (%) [10]: 19%
Total Cell Count [10]: 464
Population Apoptotic (%) [11]: 53%
Population Fragmented Nuclei (%) [11]: 18%
Population Healthy Nuclei (%) [11]: 27%
Population Hoechst High Intensity Objects (%) [11]: 12%
Population Membrane Permeable-Phenotype (%) [11]: 2%
Population Mitochondria Different-Phenotype (%) [11]: 69%
Population Mitotic Cells (%) [11]: 46%
Population Normal (%) [11]: 87%
Population Pyknosed Nuclei (%) [11]: 53%
Population Tubulin-Different-Phenotype (%) [11]: 42%
Total Cell Count [11]: 373
Population Apoptotic (%) [12]: 46%
Population Fragmented Nuclei (%) [12]: 10%
Population Healthy Nuclei (%) [12]: 39%
Population Hoechst High Intensity Objects (%) [12]: 5%
Population Membrane Permeable-Phenotype (%) [12]: 6%
Population Mitochondria Different-Phenotype (%) [12]: 54%
Population Mitotic Cells (%) [12]: 53%
Population Normal (%) [12]: 94%
Population Pyknosed Nuclei (%) [12]: 50%
Population Tubulin-Different-Phenotype (%) [12]: 60%
Total Cell Count [12]: 164
